ChEMBL document CHEMBL4680199, “Synthesis and in vitro evaluation of new 5-substituted 6-nitroimidazooxazoles as antikinetoplastid agents” (Eur J Med Chem, 2020)

Key:
[1] = Cytotoxicity against CHO cells assessed as reduction in cell viability after 24 hrs by MTT assay; format: cell-based, Cricetulus griseus; conditions: chinese hamster
Outline: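 Cells in complete RPMI (10% FCS, L-glutamine, penicillin/streptomycin) were allowed to adhere for 24 h at 37 °C in 5% CO₂. Compounds in DMSO (final <0.5% v/v) were then added in duplicate for 24 h. MTT (0.5 mg/mL in FCS-free medium) was applied for 2 h, formazan was dissolved in DMSO, and A570 was read with 630 nm reference. Viability is % of untreated cells; CC50 by non-linear regression; mean of three experiments.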

Trypanosoma cruzi = assay: Antitrypanosomal activity against Trypanosoma cruzi CL amastigotes overexpressing tdTomato red fluorescent protein infected in gamma-irradiated African green monkey Vero cells assessed as reduction in parasite growth measured 3 days post-infection by fluorescence assay; format: functional, organism-based; conditions: light or radiation study, 72 h
Leishmania donovani = assay: Antileishmanial activity against Leishmania donovani MHOM/IN/00/DEVI promastigotes measured after 72 hrs by MTT assay; format: functional, organism-based
Outline: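 Log-phase promastigotes were grown in Schneider's medium with 20% FCS, 2 mM L-glutamine and penicillin/streptomycin, and seeded at 10⁶ parasites/mL. Compounds in DMSO (final <0.5% v/v) were tested in duplicate for 72 h at 27 °C. MTT was added for 4 h, the reaction was stopped with 50% isopropanol/10% SDS, and A570 was read. IC50 relative to control was fitted by non-linear regression; mean of ≥3 independent experiments.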

[2] = Selectivity index, ratio of CC50 for CHO cells to IC50 for antileishmanial activity against Leishmania donovani MHOM/IN/00/DEVI promastigotes; format: toxicity; conditions: hamster, read-out: Ratio CC50/IC50
Outline: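 SI = CHO CC50 / promastigote IC50. Promastigotes: log-phase, Schneider's + 20% FCS, 10⁶/mL, DMSO <0.5% final, 72 h at 27 °C, MTT 4 h, A570, ≥3 experiments. CHO: complete RPMI + 10% FCS, 24 h attachment, 24 h exposure at 37 °C, MTT 0.5 mg/mL 2 h, A570/630, three experiments. Both values from non-linear regression of dose-response curves.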

[3] = Selectivity index, ratio of CC50 for CHO cells to IC50 for antitrypanosomal activity against Trypanosoma cruzi CL amastigotes overexpressing tdTomato red fluorescent protein infected in gamma-irradiated African green monkey Vero cells; format: toxicity; conditions: Chinese hamster, read-out: Ratio CC50/IC50
Outline: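 SI = CHO CC50 / T. cruzi IC50. CHO cells: complete RPMI + 10% FCS, 24 h attachment, then 24 h compound exposure at 37 °C, 5% CO₂, DMSO <0.5% final, in duplicate. MTT 0.5 mg/mL for 2 h, read at A570/630, three experiments. Parasites were tdTomato-labelled trypomastigotes. Both values from non-linear regression of dose-response curves.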

Row | SMILES | CC50 at 24 h [1] [µM] | IC50 (Trypanosoma cruzi) [µM] | IC50 (Leishmania donovani) [µM] | selectivity ratio [2] | selectivity ratio [3]
1 | CC1Cn2cc([N+](=O)[O-])nc2O1 (centres undefined) | > 500 | > 10 | 0.1 | > 5000 | 
2 | CC1Cn2c(nc([N+](=O)[O-])c2C#Cc2ccc(CO)cc2)O1 (centres undefined) | 8.77 | 1.61 | 4.11 | 2.1 | 5.4
3 | Cc1ccc(-c2c([N+](=O)[O-])nc3n2CC(C)O3)s1 (centres undefined) | > 125 | > 10 | > 10 |  | 
4 | CC1Cn2c(nc([N+](=O)[O-])c2-c2ccc(C=O)cc2)O1 (centres undefined) | 255 | > 10 | > 10 |  | 
5 | CC1Cn2c(nc([N+](=O)[O-])c2Br)O1 (centres undefined) | 9.19 | > 10 | 6.71 | 1.4 | 
6 | CC1Cn2c(nc([N+](=O)[O-])c2-c2ccc(Cl)cc2)O1 (centres undefined) | > 250 | > 10 | > 10 |  | 
7 | COc1cc(-c2c([N+](=O)[O-])nc3n2CC(C)O3)cc(OC)c1OC (centres undefined) | > 125 | > 10 | > 10 |  | 
8 | CC1Cn2c(nc([N+](=O)[O-])c2C#Cc2cccc(N)c2)O1 (centres undefined) | 18.1 | 3.63 | 3.49 | 5.2 | 5
9 | CC1Cn2c(nc([N+](=O)[O-])c2C#Cc2ccccc2)O1 (centres undefined) | 3.54 | 1.46 | 2.08 | 1.7 | 2.4
10 | COc1cccc(C#Cc2c([N+](=O)[O-])nc3n2CC(C)O3)c1 (centres undefined) | 12.9 | 0.92 | 1.58 | 8.1 | 14
11 | CC1Cn2c(nc([N+](=O)[O-])c2C#Cc2ccc(C(C)(C)C)cc2)O1 (centres undefined) | 6.62 | 2.86 | 0.61 | 10.8 | 2.3
12 | Cc1ccc(C#Cc2c([N+](=O)[O-])nc3n2CC(C)O3)cc1 (centres undefined) | 5.47 | 2.18 | 1.66 | 3.3 | 2.5
13 | CC1Cn2c(nc([N+](=O)[O-])c2-c2ccc(OC(F)(F)F)cc2)O1 (centres undefined) | > 125 | > 10 | > 10 |  | 
14 | CC1Cn2c(nc([N+](=O)[O-])c2-c2cccc(C(F)(F)F)c2)O1 (centres undefined) | > 250 | > 10 | > 10 |  | 
15 | CC1Cn2c(nc([N+](=O)[O-])c2C#CC2CC2)O1 (centres undefined) | 6.45 | 4.1 | 4.59 | 1.4 | 1.6
16 | Cc1ccc(-c2c([N+](=O)[O-])nc3n2CC(C)O3)cc1 (centres undefined) | > 250 | > 10 | > 10 |  | 
17 | CC1Cn2c(nc([N+](=O)[O-])c2-c2cccc(C#N)c2)O1 (centres undefined) | > 500 | > 10 | > 10 |  | 
18 | CC1Cn2c(nc([N+](=O)[O-])c2-c2ccc(CO)cc2)O1 (centres undefined) | > 500 | > 10 | > 10 |  | 
19 | CC1Cn2c(nc([N+](=O)[O-])c2-c2ccccc2)O1 (centres undefined) | > 500 | > 10 | > 10 |  | 
20 | CCCOc1ccc(-c2c([N+](=O)[O-])nc3n2CC(C)O3)cc1 (centres undefined) | > 125 | > 10 | > 10 |  | 
21 | C[C@@H]1[C@H](O)[C@@H](C)/C=C/C=C/C=C/C=C/C=C/C=C/C=C/[C@H](O[C@@H]2O[C@H](C)[C@@H](O)[C@H](N)[C@@H]2O)C[C@@H]2O[C@](O)(C[C@@H](O)C[C@@H](O)[C@H](O)CC[C@@H](O)C[C@@H](O)CC(=O)O[C@H]1C)C[C@H](O)[C@H]2C(=O)O [AMPHOTERICIN B] |  |  | 0.18 |  | 
22 | O=C(Cn1ccnc1[N+](=O)[O-])NCc1ccccc1 [BENZNIDAZOLE] |  | 2.31 |  |  | 
23 | COc1cccc2c1C(=O)c1c(O)c3c(c(O)c1C2=O)C[C@@](O)(C(=O)CO)C[C@@H]3O[C@H]1C[C@H](N)[C@H](O)[C@H](C)O1 [DOXORUBICIN] | 4.65 |  |  |  | 
